From ChEMBL document CHEMBL1926635, “Identification of novel molecular scaffolds for the design of MMP-13 inhibitors: a first round of lead optimization” (Eur J Med Chem, 2012)

Assays:
Collagenase 3 = Collagenase 3 (Homo sapiens, UniProt P45452); experiment: Inhibition of human MMP13 using Mca-Lys-Pro-Leu-Gly-Leu-Dap(Dnp)-Ala-Arg-NH2 as substrate pre-incubated for 4 hrs before substrate addition measured every 15 secs for 15 mins by fluorimetry
Interstitial collagenase = target: T1, Interstitial collagenase (Homo sapiens, UniProt P03956); experiment: Inhibition of human MMP1 using Mca-Lys-Pro-Leu-Gly-Leu-Dap(Dnp)-Ala-Arg-NH2 as substrate pre-incubated for 4 hrs before substrate addition measured every 15 secs for 15 mins by fluorimetry
T1 sequence (P03956 whole entry): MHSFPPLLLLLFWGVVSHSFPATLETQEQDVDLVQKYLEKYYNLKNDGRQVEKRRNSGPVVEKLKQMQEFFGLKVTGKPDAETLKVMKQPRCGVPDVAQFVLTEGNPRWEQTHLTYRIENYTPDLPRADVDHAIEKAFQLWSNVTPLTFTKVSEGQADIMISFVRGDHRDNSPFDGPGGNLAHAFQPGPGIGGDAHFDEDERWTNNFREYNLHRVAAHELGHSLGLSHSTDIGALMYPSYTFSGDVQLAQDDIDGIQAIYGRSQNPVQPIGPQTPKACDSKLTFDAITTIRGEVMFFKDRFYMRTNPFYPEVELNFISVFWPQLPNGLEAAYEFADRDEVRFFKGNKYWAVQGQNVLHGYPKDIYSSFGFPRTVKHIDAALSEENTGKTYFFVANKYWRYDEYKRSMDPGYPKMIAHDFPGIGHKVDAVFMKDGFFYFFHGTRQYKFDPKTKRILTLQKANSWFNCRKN
Procedure, shortened: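 Pro-MMP-1 activated with APMA 2 mM for 2 h at 37 °C. Enzyme at 2.0 nM final was pre-incubated with inhibitor for 4 h at 25 °C in Tris 50 mM pH 7.5, NaCl 150 mM, CaCl₂ 10 mM, 0.05% Brij-35 and 1% DMSO. Read-out was fluorescence at ex 325/em 395 nm, in triplicate. IC50 was fitted to Vi/Vo = 1/(1+[I]/IC50) using ≥5 concentrations giving 10–90% inhibition.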

[1] = target: 72 kDa type IV collagenase (Homo sapiens, UniProt P08253); experiment: Inhibition of human MMP2 using Mca-Lys-Pro-Leu-Gly-Leu-Dap(Dnp)-Ala-Arg-NH2 as substrate pre-incubated for 4 hrs before substrate addition measured every 15 secs for 15 mins by fluorimetry
72 kDa type IV collagenase, sequence (P08253 whole entry): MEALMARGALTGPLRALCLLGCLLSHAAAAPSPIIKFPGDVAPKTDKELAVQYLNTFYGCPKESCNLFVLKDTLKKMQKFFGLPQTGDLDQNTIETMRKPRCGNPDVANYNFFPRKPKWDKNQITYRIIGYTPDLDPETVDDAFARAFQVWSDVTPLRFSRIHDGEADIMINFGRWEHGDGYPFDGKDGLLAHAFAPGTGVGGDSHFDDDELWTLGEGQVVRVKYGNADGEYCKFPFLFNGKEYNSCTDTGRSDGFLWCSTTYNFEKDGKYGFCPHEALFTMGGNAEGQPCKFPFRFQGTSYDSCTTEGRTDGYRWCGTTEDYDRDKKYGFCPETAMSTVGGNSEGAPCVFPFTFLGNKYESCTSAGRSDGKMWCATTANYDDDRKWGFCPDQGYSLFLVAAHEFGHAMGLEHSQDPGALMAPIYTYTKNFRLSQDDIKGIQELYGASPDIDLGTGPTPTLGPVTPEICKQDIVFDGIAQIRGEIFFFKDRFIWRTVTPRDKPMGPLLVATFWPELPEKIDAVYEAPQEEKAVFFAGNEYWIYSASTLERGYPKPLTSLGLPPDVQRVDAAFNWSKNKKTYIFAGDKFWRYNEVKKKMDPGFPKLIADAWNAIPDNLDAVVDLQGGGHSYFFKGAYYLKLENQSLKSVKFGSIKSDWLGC
Procedure, shortened: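 APMA 2 mM for 1 h at 37 °C activated the proenzyme. MMP-2 at 0.56 nM final was incubated with inhibitor for 4 h at 25 °C in pH 7.5 Tris buffer with NaCl, CaCl₂, 0.05% Brij-35 and 1% DMSO. Fluorescence was read at 325/395 nm, in triplicate. Percent inhibition was taken against the uninhibited control. IC50 came from ≥5 concentrations within 10–90% inhibition, fitted to Vi/Vo = 1/(1+[I]/IC50).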

Stromelysin-1 = Stromelysin-1 (Homo sapiens, UniProt P08254); experiment: Inhibition of human MMP3 using Mca-Arg-Pro-Lys-Pro-Val-Glu-Nva-Trp-Arg-Lys(Dnp)-NH2 as substrate pre-incubated for 4 hrs before substrate addition measured every 15 secs for 15 mins by fluorimetry
Stromelysin-1, sequence (P08254 whole entry): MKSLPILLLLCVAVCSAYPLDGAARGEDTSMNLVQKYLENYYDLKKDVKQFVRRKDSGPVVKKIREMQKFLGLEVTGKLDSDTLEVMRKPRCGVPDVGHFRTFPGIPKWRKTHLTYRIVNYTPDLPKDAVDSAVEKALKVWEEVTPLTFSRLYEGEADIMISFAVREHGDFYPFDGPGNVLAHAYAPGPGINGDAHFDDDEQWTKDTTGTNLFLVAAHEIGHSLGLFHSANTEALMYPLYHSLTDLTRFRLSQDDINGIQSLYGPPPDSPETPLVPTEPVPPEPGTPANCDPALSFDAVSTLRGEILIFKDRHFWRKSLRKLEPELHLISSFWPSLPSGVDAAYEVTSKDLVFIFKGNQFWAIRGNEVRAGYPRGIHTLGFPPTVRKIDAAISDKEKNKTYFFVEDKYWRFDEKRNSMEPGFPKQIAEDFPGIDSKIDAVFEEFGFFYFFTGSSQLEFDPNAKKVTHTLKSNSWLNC
Procedure, shortened: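 Pro-MMP-3 was activated with trypsin for 30 min at 37 °C, then quenched with soybean trypsin inhibitor. Enzyme at 5 nM final was pre-incubated with inhibitor for 4 h at 25 °C in Tris 50 mM pH 7.5, NaCl 150 mM, CaCl₂ 10 mM, 0.05% Brij-35 and 1% DMSO. Fluorescence was read at ex 325/em 395 nm, in triplicate. IC50 was fitted to Vi/Vo = 1/(1+[I]/IC50) from ≥5 concentrations giving 10–90% inhibition.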

[2] = target: Matrix metalloproteinase-14 (Homo sapiens, UniProt P50281); experiment: Inhibition of recombinant human MMP14 catalytic domain using Mca-Lys-Pro-Leu-Gly-Leu-Dap(Dnp)-Ala-Arg-NH2 as substrate pre-incubated for 4 hrs before substrate addition measured every 15 secs for 15 mins by fluorimetry
Procedure, shortened: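 Catalytic domain used at 1 nM final and incubated with inhibitor for 4 h at 25 °C in Tris 50 mM pH 7.5, NaCl 150 mM, CaCl₂ 10 mM, 0.05% Brij-35 and 1% DMSO. Fluorescence was read at 325/395 nm, in triplicate. Percent inhibition was taken against the no-inhibitor control. IC50 was fitted to Vi/Vo = 1/(1+[I]/IC50) from ≥5 concentrations within 10–90% inhibition.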

[3] = Dissociation constant, pKa of the compound; assay type: physicochemical

| SMILES | IC50 (Collagenase 3) [µM] | IC50 (Interstitial collagenase) [µM] | IC50 [1] [µM] | IC50 (Stromelysin-1) [µM] | IC50 [2] [µM] | pKa [3] |
| --- | --- | --- | --- | --- | --- | --- |
| O=C(O)c1cccc(-n2cc(-c3cc4cccc(O)c4oc3=O)[nH]c2=S)c1 | 5.5 |  |  |  |  |  |
| O=C(O)CCCN1C(=O)S/C(=C\C=C\c2ccccc2)C1=O | 22 | 93 | 2.7 | 110 | 21 | 3.89 |
| COc1ccc(-c2ccc(/C=C3/SC(=S)N(CC(=O)O)C3=O)o2)cc1 | 120 | 860 | 350 | 850 | 310 | 3.62 |
| O=c1oc2ccccc2cc1-c1cn(-c2ccccc2)c(S)n1 | 177 |  |  |  |  |  |
| CCOc1ccc(-c2ccc(S(=O)(=O)N[C@@H](C(=O)O)C3CCN(C(=O)OC(C)C)CC3)s2)cc1 |  |  |  |  |  | 2.55 |
| O=C(O)c1cccc(-n2cc(-c3cc4ccccc4oc3=O)[nH]c2=S)c1 |  | 400 | 67 | 110 | 51 | 3.91 |
| COc1ccc(-c2cs/c(=N\c3ccccc3)n2/N=C/c2ccccc2)cc1OC | 140 | 360 | 120 | 230 | 150 |  |
| CCOC(=O)c1cccc(-n2cc(-c3cc4ccccc4oc3=O)[nH]c2=S)c1 | > 300 |  |  |  |  |  |
| COc1cc(Cl)cc2cc(-c3cn(-c4cccc(C(=O)O)c4)c(=S)[nH]3)c(=O)oc12 | 4.9 |  |  |  |  |  |
| O=C(O)COc1ccccc1/C=C1/NC(=S)NC1=O | 67 | 114 | 61 | 77 | 55 | 3.68 |
| COc1ccc2oc(=O)c(-c3cn(-c4cccc(C(=O)O)c4)c(=S)[nH]3)cc2c1 | 3.2 |  |  |  |  |  |
| C=CCc1cc(OC)c2oc(=O)c(-c3cn(-c4cccc(C(=O)O)c4)c(=S)[nH]3)cc2c1 | 4.9 |  |  |  |  |  |
